From ChEMBL document CHEMBL4346697, “Probing structural requirements for human topoisomerase I inhibition by a novel N1-Biphenyl fluoroquinolone” (Eur J Med Chem, 2019)
The source made the active and inactive calls. The calls are words filed in the database; no cut-off is given here.

How the values were obtained:
DNA topoisomerase 1 = target: T1, DNA topoisomerase 1 (Homo sapiens, UniProt P11387); experiment: Inhibition of human topoisomerase 1 using supercoiled pBR322 plasmid DNA as substrate after 15 mins by ethidium bromide staining based agarose gel electrophoresis method
T1 sequence (P11387 whole entry): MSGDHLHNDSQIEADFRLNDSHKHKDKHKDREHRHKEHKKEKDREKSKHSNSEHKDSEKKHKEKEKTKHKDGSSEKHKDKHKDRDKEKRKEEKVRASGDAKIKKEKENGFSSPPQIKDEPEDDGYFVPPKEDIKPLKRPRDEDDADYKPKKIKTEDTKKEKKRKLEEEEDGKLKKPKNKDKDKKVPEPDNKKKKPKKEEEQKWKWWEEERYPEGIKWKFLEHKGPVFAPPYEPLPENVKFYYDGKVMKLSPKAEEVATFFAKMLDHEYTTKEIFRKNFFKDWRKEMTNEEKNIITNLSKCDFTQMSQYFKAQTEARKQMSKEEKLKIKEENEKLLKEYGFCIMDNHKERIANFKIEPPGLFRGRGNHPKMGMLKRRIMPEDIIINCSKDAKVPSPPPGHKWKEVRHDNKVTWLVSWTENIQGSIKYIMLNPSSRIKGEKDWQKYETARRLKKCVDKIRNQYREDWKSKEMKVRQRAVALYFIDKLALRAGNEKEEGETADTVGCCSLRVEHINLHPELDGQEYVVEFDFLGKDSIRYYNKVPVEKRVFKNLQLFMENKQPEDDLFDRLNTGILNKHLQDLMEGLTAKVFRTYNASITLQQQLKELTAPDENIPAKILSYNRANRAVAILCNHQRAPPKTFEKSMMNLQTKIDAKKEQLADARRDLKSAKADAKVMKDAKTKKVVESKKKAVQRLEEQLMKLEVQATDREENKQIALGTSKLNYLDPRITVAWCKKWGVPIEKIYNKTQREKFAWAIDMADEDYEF
Method in brief: (§1)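 hTopo I (1 unit) relaxed 0.3 μg supercoiled plasmid in 50 mM Tris-HCl pH 7.5, 100 mM NaCl, 10 mM MgCl2, 1 mM DTT, 50 μg/ml BSA with varied compound concentrations, at 37°C for 15 min.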

Calf thymus DNA = experiment: Binding affinity to calf thymus DNA assessed as bathochromic shift at 25 uM by fluorescence spectra analysis; type: nucleic-acid assay; settings: Bos taurus
Method in brief: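 Compound at 25 μM, with calf thymus DNA at 0 or 400 μM, in 10 mM Tris-HCl pH 7.4 at room temperature; final DMSO ≤5%. Emission spectra were recorded from 320–600 nm to look for a bathochromic shift. DNA was dissolved in the same buffer, checked by A260/A280 (1.8–1.9) and quantified at 260 nm (ε 6600 M−1 cm−1 per nucleotide).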

[1] = Binding affinity to d(CCTTACGTGCATAGTCATTCATGACCG) dsDNA (unknown origin) assessed as bathochromic shift at 25 uM by fluorescence spectra analysis
Method in brief: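 The 27-bp duplex was made by annealing complementary strands 1:1 at 95°C for 2 min, then cooling to room temperature. Compound at 25 μM, with dsDNA at 0–200 μM, in 10 mM Tris-HCl pH 7.4 at room temperature; DMSO ≤5% final. Spectra and intensity were read after blank subtraction, normalized to the no-DNA signal; technical replicates, n=3.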

[2] = target: T2, DNA topoisomerase 1 (Homo sapiens) (UniProt P11387); experiment: Inhibition of human topoisomerase 1 at 200 uM using supercoiled pBR322 plasmid DNA as substrate after 15 mins by ethidium bromide staining based agarose gel electrophoresis method relative to control; method in brief: as §1
T2 sequence (whole entry): T1 sequence (P11387 whole entry)

[3] = system: Panel NCI-60 (60 carcinoma cell lines); experiment: Antiproliferative activity against human NCI60 cells; type: functional

Compound	IC50 (DNA topoisomerase 1) [µM]	other results
NCCNc1cc2c(cc1F)c(=O)c(C(=O)O)cn2Cc1ccc(-c2ccccc2)cc1	72.8	
O=C(O)c1cn(Cc2ccc(-n3cccn3)cc2)c2cc(N3CC4CNCC4C3)c(F)cc2c1=O (centres undefined)	173	
CNCCCCNc1c(F)cc2c(=O)c(C(=O)O)cn(Cc3ccc(-c4ccccc4)cc3)c2c1OC	> 200	inhibition [2]: 10%
CNC[C@@H]1CCN(c2cc3c(cc2F)c(=O)c(C(=O)O)cn3Cc2ccc(-n3cccn3)cc2)C1	> 200	inhibition [2]: 10%
NC[C@@H]1CCN(c2cc3c(cc2F)c(=O)c(C(=O)O)cn3Cc2cc(-c3ccccc3)no2)C1	58.3	
CNC(=O)c1cn(Cc2ccc(-c3ccccc3)cc2)c2c(OC)c(N3CC[C@@H](CN)C3)c(F)cc2c1=O	82.1	
NC[C@@H]1CCN(c2cc3c(cc2F)c(=O)c(C(=O)O)cn3Cc2ccc(-n3cccn3)cc2)C1	91.6	
COc1c(F)c(F)cc2c(=O)c(C(=O)O)cn(Cc3ccc(-c4ccccc4)cc3)c12		inhibition [2]: inactive
O=C(O)c1cn(Cc2ccc(-c3ccccc3)cc2)c2cc(NC[C@H]3CCNC3)c(F)cc2c1=O	100	
CNCCNc1cc2c(cc1F)c(=O)c(C(=O)O)cn2Cc1ccc(-c2ccccc2)cc1	> 200	inhibition [2]: 10%
O=C(O)c1cn(Cc2ccc(-n3cccn3)cc2)c2cc(N3C[C@H]4CCNC[C@H]4C3)c(F)cc2c1=O	31.3	
COc1c(N2CC[C@@H](CN)C2)c(F)cc2c(=O)c(C(=O)O)cn(Cc3ccc4ccccc4c3)c12		GI50 [3]: 3.1 µM
O=C(O)c1cn(Cc2ccc(-c3ccccc3)cc2)c2cc(N3C[C@H]4CCNC[C@H]4C3)c(F)cc2c1=O	61	
O=C(O)c1cn(Cc2ccc(-n3cccn3)cc2)c2cc(NC[C@@H]3CCNC3)c(F)cc2c1=O		inhibition [2]: 10%
O=C(O)c1cn(Cc2ccc(-n3cccn3)cc2)c2cc(NC[C@H]3CCNC3)c(F)cc2c1=O	187	
O=C(O)c1cn(Cc2ccc(-c3ccccc3)cc2)c2cc(N3CC4CNCC4C3)c(F)cc2c1=O (centres undefined)	33.3	
CNCCCNc1cc2c(cc1F)c(=O)c(C(=O)O)cn2Cc1ccc(-c2ccccc2)cc1	63.6	
CC(c1nc(-c2ccncc2)no1)n1cc(C(=O)O)c(=O)c2cc(F)c(N3CC[C@@H](CN)C3)cc21 (some centres undefined)	> 200	inhibition [2]: 10%
CNCCCCNc1cc2c(cc1F)c(=O)c(C(=O)O)cn2Cc1ccc(-c2ccccc2)cc1	88.3	
CN[C@@H]1CCN(c2cc3c(cc2F)c(=O)c(C(=O)O)cn3Cc2ccc(-c3ccccc3)cc2)C1	34.8	
NC[C@@H]1CCN(c2ccc3c(=O)c(C(=O)O)cn(Cc4ccc(-n5cccn5)cc4)c3c2)C1	61	
CNCCCNc1c(F)cc2c(=O)c(C(=O)O)cn(Cc3ccc(-c4ccccc4)cc3)c2c1OC	101	
NC[C@@H]1CCN(c2cc3c(cc2F)c(=O)c(C(=O)O)cn3Cc2nc(-c3ccncc3)no2)C1	> 200	inhibition [2]: 10%
O=C(O)c1cn(Cc2ccc(-c3ccccc3)cc2)c2cc(NC[C@@H]3CCNC3)c(F)cc2c1=O	104	
CNC(=O)c1cn(Cc2ccc(-c3ccccc3)cc2)c2c(OC)c(NC)c(F)cc2c1=O		inhibition [2]: inactive
COc1c(N2CC[C@@H](CN)C2)c(F)cc2c(=O)c(C(=O)O)cn(Cc3ccc(-c4ccccc4)cc3)c12		GI50 [3]: 1.9 µM; Activity (Calf thymus DNA): inactive; Activity [1]: inactive

Now from value to compound, other results behind:

IC50 (DNA topoisomerase 1) [µM]	Compound	other results
71.4	COC(=O)c1cn(Cc2ccc(-c3ccccc3)cc2)c2c(OC)c(N3CC[C@@H](CN)C3)c(F)cc2c1=O	
15.6	NC[C@@H]1CCN(c2cc3c(cc2F)c(=O)c(C(=O)O)cn3Cc2ccc(-c3ccccc3)cc2)C1	Activity (Calf thymus DNA): inactive; Activity [1]: inactive
> 200	COc1c(N2CC[C@@H](C(N)=O)C2)c(F)cc2c(=O)c(C(=O)O)cn(Cc3ccc(-c4ccccc4)cc3)c12	inhibition [2]: 10%
92.2	COc1c(N2CC[C@@H](N)C2)c(F)cc2c(=O)c(C(=O)O)cn(Cc3ccc(-c4ccccc4)cc3)c12	
155	CNC[C@@H]1CCN(c2c(F)cc3c(=O)c(C(=O)O)cn(Cc4ccc(-c5ccccc5)cc4)c3c2OC)C1	
> 200	COc1c(NCCN)c(F)cc2c(=O)c(C(=O)O)cn(Cc3ccc(-c4ccccc4)cc3)c12	inhibition [2]: 10%
> 200	COc1c(N2CC[C@@H](CO)C2)c(F)cc2c(=O)c(C(=O)O)cn(Cc3ccc(-c4ccccc4)cc3)c12	inhibition [2]: 10%
63.6	N[C@@H]1CCN(c2cc3c(cc2F)c(=O)c(C(=O)O)cn3Cc2ccc(-c3ccccc3)cc2)C1	
57.7	CN[C@@H]1CCN(c2c(F)cc3c(=O)c(C(=O)O)cn(Cc4ccc(-c5ccccc5)cc4)c3c2OC)C1	
61.2	NC[C@@H]1CCN(c2ccc3c(=O)c(C(=O)O)cn(Cc4ccc(-c5ccccc5)cc4)c3c2)C1	
168	CNC[C@@H]1CCN(c2cc3c(cc2F)c(=O)c(C(=O)O)cn3Cc2ccc(-c3ccccc3)cc2)C1	
178	COc1c(N2CC[C@@H](CN)C2)c(F)cc2c(=O)c(C(=O)O)cn(Cc3cc(-c4ccccc4)no3)c12	
58.6	COc1c(N2CC[C@@H](N)C2)c(F)cc2c(=O)c(C(=O)O)cn(Cc3ccc(-c4ccc(F)cc4)cc3)c12	
60.9	COc1c(N2CC[C@@H](CN)C2)c(F)cc2c(=O)c(C(=O)O)cn(Cc3ccc(-c4ccc(F)cc4)cc3)c12	
184	COc1c(N2CC[C@@H](CN)C2)c(F)cc2c(=O)c(C(N)=O)cn(Cc3ccc(-c4ccccc4)cc3)c12	
> 200	COc1c(N2CC[C@@H](CN)C2)c(F)cc2c(=O)c(C(=O)O)cn(Cc3ccc(-n4cccn4)cc3)c12	inhibition [2]: 10%
35.9	COc1c(N2CC[C@@H](CN)C2)c(F)cc2c(=O)c(C(=O)NO)cn(Cc3ccc(-c4ccccc4)cc3)c12	
> 200	CNCCNc1c(F)cc2c(=O)c(C(=O)O)cn(Cc3ccc(-c4ccccc4)cc3)c2c1OC	inhibition [2]: 10%
69.6	NC[C@@H]1CCN(c2cc3c(cc2F)c(=O)c(C(=O)O)cn3Cc2ccc(-c3ccc(F)cc3)cc2)C1	
